Assay results from ChEMBL document CHEMBL1250497, “Synthesis and pharmacological study of 1-acetyl/propyl-3-aryl-5-(5-chloro-3-methyl-1-phenyl-1H-pyrazol-4-yl)-2-pyrazoline” (2010).

Columns and labels:
Type in all cases: functional
Rattus norvegicus [1] = test: Antiinflammatory activity in albino rat assessed as reduction of carrageenan-induced paw volume at 10 mg/kg, po administered 30 mins before carrageenan challenge measured after 30 mins by plethysmograph (reference value: 0.333 +/- 0.033 ml)
How it was run: (§1)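 Rats, six per group, were dosed orally at 10 mg/kg. Controls received 0.1 mL of 1% gum acacia; diclofenac sodium was the standard. After 30 min, 0.1 mL of 1% carrageenan in normal saline was injected sub-plantar into the right hind paw. Paw volume was read by plethysmograph at 0 h and at 30-150 min. Oedema is expressed as change versus control at matching times (±SE).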

Rattus norvegicus [2] = test: Antiinflammatory activity in albino rat assessed as reduction of carrageenan-induced paw volume at 10 mg/kg, po administered 30 mins before carrageenan challenge measured after 60 mins by plethysmograph (reference value: 0.333 +/- 0.033 ml); how it was run: as §1
Rattus norvegicus [3] = test: Antiinflammatory activity in albino rat assessed as reduction of carrageenan-induced paw volume at 10 mg/kg, po administered 30 mins before carrageenan challenge measured after 90 mins by plethysmograph (reference value: 0.3667 +/- 0.033 ml); how it was run: as §1
Rattus norvegicus [4] = test: Antiinflammatory activity in albino rat assessed as reduction of carrageenan-induced paw volume at 10 mg/kg, po administered 30 mins before carrageenan challenge measured after 120 mins by plethysmograph (reference value: 0.367 +/- 0.033 ml); how it was run: as §1
Rattus norvegicus [5] = test: Antiinflammatory activity in albino rat assessed as reduction of carrageenan-induced paw volume at 10 mg/kg, po administered 30 mins before carrageenan challenge measured after 150 mins by plethysmograph (reference value: 0.3667 +/- 0.033 ml); how it was run: as §1
Rattus norvegicus [6] = test: Analgesic activity in albino rat assessed as latency in reaction time required for thermal stimulus-induced tail flicking at 10 mg/kg, po after 30 mins
How it was run: (§2)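 Albino rats, 150-200 g, six per group, held in a restrainer. A 3-4 cm marked segment of tail was immersed in water at 55 °C. Tail withdrawal time (s) was recorded before dosing and at 30, 60 and 90 min after oral dosing at 10 mg/kg in 1% gum acacia. Cut-off was 30 s. Controls received vehicle only. Pentazocin was the reference.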

Rattus norvegicus [7] = test: Analgesic activity in albino rat assessed as latency in reaction time required for thermal stimulus-induced tail flicking at 10 mg/kg, po after 60 mins; how it was run: as §2
Rattus norvegicus [8] = test: Analgesic activity in albino rat assessed as latency in reaction time required for thermal stimulus-induced tail flicking at 10 mg/kg, po after 90 mins; how it was run: as §2

O=C([O-])Cc1ccccc1Nc1c(Cl)cccc1Cl.[Na+] [DICLOFENAC SODIUM]
Activity (Rattus norvegicus [1]): 0.033 mL | Activity (Rattus norvegicus [2]): 0.033 mL | Activity (Rattus norvegicus [3]): 0.033 mL | Activity (Rattus norvegicus [4]): 0.033 mL | Activity (Rattus norvegicus [5]): 0.033 mL

CCC(=O)N1N=C(c2ccc([N+](=O)[O-])cc2)CC1c1c(C)nn(-c2ccccc2)c1Cl (centres undefined)
Activity (Rattus norvegicus [1]): 0.0667 mL | Activity (Rattus norvegicus [2]): 0.0667 mL | Activity (Rattus norvegicus [3]): 0.033 mL | Activity (Rattus norvegicus [4]): 0 mL | Activity (Rattus norvegicus [5]): 0.033 mL | Time (Rattus norvegicus [6]): 3.1 s | Time (Rattus norvegicus [7]): 3.533 s | Time (Rattus norvegicus [8]): 3.933 s

CC(=O)N1N=C(c2ccc(Cl)cc2)CC1c1c(C)nn(-c2ccccc2)c1Cl (centres undefined)
Activity (Rattus norvegicus [1]): 0.033 mL | Activity (Rattus norvegicus [2]): 0.0667 mL | Activity (Rattus norvegicus [3]): 0.033 mL | Activity (Rattus norvegicus [4]): 0.0667 mL | Activity (Rattus norvegicus [5]): 0.0667 mL | Time (Rattus norvegicus [6]): 2.5 s | Time (Rattus norvegicus [7]): 3.067 s | Time (Rattus norvegicus [8]): 4.2 s

CC(=O)N1N=C(c2ccc(C)cc2)CC1c1c(C)nn(-c2ccccc2)c1Cl (centres undefined)
Activity (Rattus norvegicus [1]): 0.0667 mL | Activity (Rattus norvegicus [2]): 0.1 mL | Activity (Rattus norvegicus [3]): 0.0667 mL | Activity (Rattus norvegicus [4]): 0.033 mL | Activity (Rattus norvegicus [5]): 0.0667 mL | Time (Rattus norvegicus [6]): 3.3 s | Time (Rattus norvegicus [7]): 4.567 s | Time (Rattus norvegicus [8]): 5.467 s

CC(C)=CCN1CC[C@]2(C)c3cc(O)ccc3C[C@H]1[C@H]2C [(+)-PENTAZOCINE]
Time (Rattus norvegicus [6]): 2.9 s | Time (Rattus norvegicus [7]): 5.6 s | Time (Rattus norvegicus [8]): 6.4 s

CCC(=O)N1N=C(c2cccc([N+](=O)[O-])c2)CC1c1c(C)nn(-c2ccccc2)c1Cl (centres undefined)
Activity (Rattus norvegicus [1]): 0.033 mL | Activity (Rattus norvegicus [2]): 0.033 mL | Activity (Rattus norvegicus [3]): 0.033 mL | Activity (Rattus norvegicus [4]): 0.1 mL | Activity (Rattus norvegicus [5]): 0.1 mL | Time (Rattus norvegicus [6]): 2.767 s | Time (Rattus norvegicus [7]): 3.067 s | Time (Rattus norvegicus [8]): 4.333 s

CC(=O)N1N=C(c2ccc(Br)cc2)CC1c1c(C)nn(-c2ccccc2)c1Cl (centres undefined)
Activity (Rattus norvegicus [1]): 0.1 mL | Activity (Rattus norvegicus [2]): 0.033 mL | Activity (Rattus norvegicus [3]): 0.033 mL | Activity (Rattus norvegicus [4]): 0.1667 mL | Activity (Rattus norvegicus [5]): 0.3 mL | Time (Rattus norvegicus [6]): 3.967 s | Time (Rattus norvegicus [7]): 4.733 s | Time (Rattus norvegicus [8]): 4.833 s

CCC(=O)N1N=C(c2ccccc2)CC1c1c(C)nn(-c2ccccc2)c1Cl (centres undefined)
Activity (Rattus norvegicus [1]): 0.2667 mL | Activity (Rattus norvegicus [2]): 0.333 mL | Activity (Rattus norvegicus [3]): 0.433 mL | Activity (Rattus norvegicus [4]): 0.367 mL | Activity (Rattus norvegicus [5]): 0.3667 mL | Time (Rattus norvegicus [6]): 2.333 s | Time (Rattus norvegicus [7]): 2.7 s | Time (Rattus norvegicus [8]): 3.633 s

CCC(=O)N1N=C(c2ccc(OC)cc2)CC1c1c(C)nn(-c2ccccc2)c1Cl (centres undefined)
Activity (Rattus norvegicus [1]): 0.1667 mL | Activity (Rattus norvegicus [2]): 0.1667 mL | Activity (Rattus norvegicus [3]): 0.133 mL | Activity (Rattus norvegicus [4]): 0.1667 mL | Activity (Rattus norvegicus [5]): 0.2 mL | Time (Rattus norvegicus [6]): 4.667 s | Time (Rattus norvegicus [7]): 4.633 s | Time (Rattus norvegicus [8]): 4.4 s

CC(=O)N1N=C(c2cccc([N+](=O)[O-])c2)CC1c1c(C)nn(-c2ccccc2)c1Cl (centres undefined)
Activity (Rattus norvegicus [1]): 0.0667 mL | Activity (Rattus norvegicus [2]): 0.0667 mL | Activity (Rattus norvegicus [3]): 0.033 mL | Activity (Rattus norvegicus [4]): 0.0667 mL | Activity (Rattus norvegicus [5]): 0.133 mL | Time (Rattus norvegicus [6]): 3.7 s | Time (Rattus norvegicus [7]): 4.733 s | Time (Rattus norvegicus [8]): 4.833 s

COc1ccc(C2=NN(C(C)=O)C(c3c(C)nn(-c4ccccc4)c3Cl)C2)cc1 (centres undefined)
Activity (Rattus norvegicus [1]): 0 mL | Activity (Rattus norvegicus [2]): 0 mL | Activity (Rattus norvegicus [3]): 0.1 mL | Activity (Rattus norvegicus [4]): 0.0667 mL | Activity (Rattus norvegicus [5]): 0.1 mL | Time (Rattus norvegicus [6]): 2.9 s | Time (Rattus norvegicus [7]): 3.7 s | Time (Rattus norvegicus [8]): 4.333 s

CCC(=O)N1N=C(c2ccc(Br)cc2)CC1c1c(C)nn(-c2ccccc2)c1Cl (centres undefined)
Activity (Rattus norvegicus [1]): 0.1667 mL | Activity (Rattus norvegicus [2]): 0.133 mL | Activity (Rattus norvegicus [3]): 0.2 mL | Activity (Rattus norvegicus [4]): 0.2667 mL | Activity (Rattus norvegicus [5]): 0.2667 mL | Time (Rattus norvegicus [6]): 3.8 s | Time (Rattus norvegicus [7]): 4.167 s | Time (Rattus norvegicus [8]): 4.5 s

CC(=O)N1N=C(c2ccc([N+](=O)[O-])cc2)CC1c1c(C)nn(-c2ccccc2)c1Cl (centres undefined)
Activity (Rattus norvegicus [1]): 0.1 mL | Activity (Rattus norvegicus [2]): 0.0667 mL | Activity (Rattus norvegicus [3]): 0.06 mL | Activity (Rattus norvegicus [4]): 0.0667 mL | Activity (Rattus norvegicus [5]): 0.1667 mL | Time (Rattus norvegicus [6]): 3.467 s | Time (Rattus norvegicus [7]): 4.767 s | Time (Rattus norvegicus [8]): 5.267 s

CCC(=O)N1N=C(c2ccc(C)cc2)CC1c1c(C)nn(-c2ccccc2)c1Cl (centres undefined)
Activity (Rattus norvegicus [1]): 0.0667 mL | Activity (Rattus norvegicus [2]): 0.133 mL | Activity (Rattus norvegicus [3]): 0.133 mL | Activity (Rattus norvegicus [4]): 0.3 mL | Activity (Rattus norvegicus [5]): 0.3 mL | Time (Rattus norvegicus [6]): 2.9 s | Time (Rattus norvegicus [7]): 3.733 s | Time (Rattus norvegicus [8]): 4.6 s
